Data on eight compounds can be found in ChEMBL document CHEMBL1140193, “Synthesis and anti-inflammatory evaluation of methylene bridged benzofuranyl imidazo[2,1-b][1,3,4]thiadiazoles” (Eur J Med Chem, 2008).

One may read the inhibition in vivo as the share of the control response that was lost under treatment.

The test system of series [1] is Rattus norvegicus. The experiment in a line: Toxicity in Wistar albino rat assessed as induction of convulsions and tremors up to 3 g/kg, po after 8 hrs. It counts as organism-based. Conditions: in vivo, 3000 mg/kg. The gist of the method: (§1)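 Acute toxicity: albino rats of either sex in groups of six, oral doses from 100 up to 3000 mg kg^-1. Rats observed continuously for 8 h for changes in motor activity, ataxia, tremors, convulsions, sedation and lacrimation. Ulceration and haemorrhagic spots also inspected.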

Series [2] concerns Rattus norvegicus. The experiment in a line: Analgesic activity in Wistar albino rat […] assessed as increase in reaction time for tail withdrawal at 100 mg/kg, po after 180 mins by tail flick method. It counts as functional. In general terms: Thermal pain tests record how soon the animal reacts.
Series [3] concerns Rattus norvegicus. Description: Antiinflammatory activity in Wistar albino rat assessed as inhibition of carrageenan-induced paw oedema at 100 mg/kg, po measured 5 hrs after carrageenan challenge. It counts as functional. The gist of the method:
(§2)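 Albino rats, 6 per group, dosed orally at 100 mg kg^-1; ibuprofen 100 mg kg^-1 as standard. One hour after dosing, 0.1 ml of 1% carrageenan with 2% gum acacia in normal saline injected subplantar into the right hind paw. Paw volume measured by plethysmometer; % inhibition versus control calculated. One-way ANOVA with Dunnett's t test.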
On the technique in general: Carrageenan injected into the paw causes an acute inflammation.

In series [4] the test system is Rattus norvegicus. The experiment in a line: Toxicity in Wistar albino rat assessed as induction of haemorrhagic spots up to 3 g/kg, po after 8 hrs. It counts as organism-based. The following applies: in vivo, 3000 mg/kg. The gist of the method:
as §1

Series [5] relates to Rattus norvegicus. Description: Analgesic activity in Wistar albino rat […] assessed as increase in reaction time for tail withdrawal at 100 mg/kg, po after 300 mins by tail flick method. It counts as functional. The gist of the method:
(§3)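 Rat tail-flick test: latency for the rat to withdraw its tail from hot water at 55 ± 0.5 °C. Drugs given orally. Reaction time in seconds read at 60, 90, 120 and 300 min after dosing. Treated animals compared with control and with a nimesulide standard. Wistar albino rats, 150-200 g, either sex; food withdrawn 12 h before and during testing.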

Series [6] deals with Rattus norvegicus. The experiment in a line: Analgesic activity in Wistar albino rat […] assessed as reaction time for tail withdrawal at 100 mg/kg, po after 30 mins by tail flick method. It counts as functional.
For series [7], the system named is Rattus norvegicus. The experiment in a line: Analgesic activity in Wistar albino rat […] assessed as reaction time for tail withdrawal at 100 mg/kg, po after 120 mins by tail flick method. It counts as functional. The gist of the method: as §3
In series [8] the test system is Rattus norvegicus. The experiment in a line: Antiinflammatory activity in Wistar albino rat assessed as inhibition of carrageenan-induced paw oedema at 100 mg/kg, po measured 1 hr after carrageenan challenge. It counts as functional. The gist of the method: as §2
Series [9] deals with Rattus norvegicus. Description: Antiinflammatory activity in Wistar albino rat assessed as inhibition of carrageenan-induced paw oedema at 100 mg/kg, po measured 3 hrs after carrageenan challenge. It counts as functional. The gist of the method: as §2
The test system of series [10] is Rattus norvegicus. Description: Toxicity in Wistar albino rat assessed as induction of sedation up to 3 g/kg, po after 8 hrs. It counts as organism-based. The following applies: in vivo, 3000 mg/kg. The gist of the method: as §1
Series [11] relates to Rattus norvegicus. The experiment in a line: Antiinflammatory activity in Wistar albino rat assessed as inhibition of carrageenan-induced paw oedema at 100 mg/kg, po measured 2 hrs after carrageenan challenge. It counts as functional. The gist of the method:
as §2

The subject of series [12] is Rattus norvegicus. The experiment in a line: Toxicity in Wistar albino rat assessed as induction of gastric ulceration up to 3 g/kg, po after 8 hrs. It counts as organism-based, Stomach. Conditions: in vivo, 3000 mg/kg. The gist of the method:
as §1

In series [13] the test system is Rattus norvegicus. Description: Antiinflammatory activity in Wistar albino rat assessed as inhibition of carrageenan-induced paw oedema at 100 mg/kg, po measured 0.5 hrs after carrageenan challenge. It counts as functional. The gist of the method:
as §2

Series [14] deals with Rattus norvegicus. The experiment in a line: Toxicity in Wistar albino rat assessed as mortality up to 3 g/kg, po after 24 hrs. It counts as organism-based. The following applies: in vivo, 3000 mg/kg. The gist of the method:
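Albino rats of either sex, six per group, dosed orally from 100 up to 3000 mg kg^-1 body weight. Animals were watched continuously for 8 h for signs of acute toxicity such as altered motor activity, ataxia, tremors, convulsions, sedation and lacrimation, and were checked for mortality over a 24 h period. Food was withheld for 12 h before dosing.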

In series [15] the test system is Rattus norvegicus. Description: Antiinflammatory activity in Wistar albino rat assessed as inhibition of carrageenan-induced paw oedema at 100 mg/kg, po measured 4 hrs after carrageenan challenge. It counts as functional. The gist of the method: as §2
The subject of series [16] is Rattus norvegicus. The experiment in a line: Toxicity in Wistar albino rat assessed as effect on motor activity up to 3 g/kg, po after 8 hrs. It counts as organism-based. Conditions: in vivo, 3000 mg/kg. The gist of the method:
as §1

The test system of series [17] is Rattus norvegicus. Description: Analgesic activity in Wistar albino rat […] assessed as reaction time for tail withdrawal at 100 mg/kg, po after 180 mins by tail flick method. It counts as functional.
The test system of series [18] is Rattus norvegicus. Description: Analgesic activity in Wistar albino rat […] assessed as reaction time for tail withdrawal at 100 mg/kg, po after 300 mins by tail flick method. It counts as functional. The gist of the method: as §3
Series [19] concerns Rattus norvegicus. The experiment in a line: Analgesic activity in Wistar albino rat […] assessed as reaction time for tail withdrawal at 100 mg/kg, po after 60 mins by tail flick method. It counts as functional. The gist of the method:
as §3

Consider `Cc1ccc2c(Cc3nn4c(CN5CCOCC5)c(-c5ccc([N+](=O)[O-])cc5)nc4s3)coc2c1`, for which the Activity entry with Rattus norvegicus [1] is listed as “Non-toxic”; in the series on Rattus norvegicus [2] it was 246.62%; in the series on Rattus norvegicus [4], “Non-toxic”; in the series on Rattus norvegicus [5], 199.4%; in the series on Rattus norvegicus [6], 3.6 s; with Rattus norvegicus [7], 8.433 s. Further, the Activity entry is on record as “Non-toxic” in the series on Rattus norvegicus [10]; “Non-toxic” in the series with Rattus norvegicus [12]; “Non-toxic” in the series with Rattus norvegicus [14]; “Non-toxic” in the series with Rattus norvegicus [16]; 9.3 s in the series on Rattus norvegicus [17]; 8.033 s in the series with Rattus norvegicus [18]. The Activity in the series on Rattus norvegicus [19] turned out to be 5.933 s. For the same compound, the inhibition in vivo at 100 mg/kg in the series on Rattus norvegicus [3] came to 51.2%; in the series on Rattus norvegicus [8] it was 5.19%; with Rattus norvegicus [9] it was 41.6%; in the series on Rattus norvegicus [11], 24.3%; in the series with Rattus norvegicus [13] it was 3.6%; in the series on Rattus norvegicus [15] it was 48%.
With `Cc1ccc2c(Cc3nn4c(/C=N/O)c(-c5ccc(Cl)cc5)nc4s3)coc2c1`, the Activity entry in the series on Rattus norvegicus [1] is listed as “Non-toxic”; in the series with Rattus norvegicus [2], 1.26%; in the series with Rattus norvegicus [4], “Non-toxic”; in the series on Rattus norvegicus [5] it was -3.09%; in the series with Rattus norvegicus [6], 2.483 s; in the series with Rattus norvegicus [7] it was 2.633 s. Moreover, the Activity result in the series with Rattus norvegicus [10] is on record as “Non-toxic”; with Rattus norvegicus [12] it was “Non-toxic”; in the series with Rattus norvegicus [14], “Non-toxic”; in the series on Rattus norvegicus [16], “Non-toxic”; in the series on Rattus norvegicus [17] it was 2.717 s; with Rattus norvegicus [18], 2.6 s. Moreover, in the series with Rattus norvegicus [19], the Activity worked out at 2.667 s. For the same compound, the inhibition in vivo at 100 mg/kg in the series with Rattus norvegicus [3] was found to be 31%; in the series with Rattus norvegicus [8], 5.19%; in the series on Rattus norvegicus [9], 10%; in the series on Rattus norvegicus [11] it was 11.2%; with Rattus norvegicus [13], 6%; in the series with Rattus norvegicus [15], 11.1%.
With `CS(=O)(=O)Nc1ccc([N+](=O)[O-])cc1Oc1ccccc1` [NIMESULIDE], the Activity is 260.9% in the series on Rattus norvegicus [2]; 218.67% in the series on Rattus norvegicus [5]; 5.1 s in the series with Rattus norvegicus [6]; 8.65 s with Rattus norvegicus [7]; 9.683 s in the series on Rattus norvegicus [17]; 8.55 s in the series with Rattus norvegicus [18]. The Activity in the series with Rattus norvegicus [19] was 7.683 s.
In the case of `Cc1ccc2c(Cc3nn4cc(-c5ccc(Cl)cc5)nc4s3)coc2c1`, the Activity result was “Non-toxic” in the series with Rattus norvegicus [1]; 259.03% in the series on Rattus norvegicus [2]; “Non-toxic” in the series with Rattus norvegicus [4]; 196.31% with Rattus norvegicus [5]; 3.483 s in the series with Rattus norvegicus [6]; 8.75 s in the series on Rattus norvegicus [7]. Further, the Activity entry with Rattus norvegicus [10] is on record as “Non-toxic”; in the series with Rattus norvegicus [12] it was “Non-toxic”; with Rattus norvegicus [14] it was “Non-toxic”; in the series with Rattus norvegicus [16], “Non-toxic”; with Rattus norvegicus [17], 9.633 s; in the series on Rattus norvegicus [18], 7.95 s. In the series with Rattus norvegicus [19], the Activity came to 4.033 s. Moreover, the inhibition in vivo at 100 mg/kg in the series with Rattus norvegicus [3] was 58.1%; in the series with Rattus norvegicus [8] it was 13.4%; in the series on Rattus norvegicus [9], 51.7%; in the series with Rattus norvegicus [11] it was 42.1%; in the series on Rattus norvegicus [13], 8.38%; with Rattus norvegicus [15], 55.9%.
As to `Cc1ccc2c(Cc3nn4c(CO)c(-c5ccc(Br)cc5)nc4s3)coc2c1`, the Activity entry was “Non-toxic” in the series on Rattus norvegicus [1]; 177.3% in the series with Rattus norvegicus [2]; “Non-toxic” in the series with Rattus norvegicus [4]; 126.12% in the series on Rattus norvegicus [5]; 3.667 s with Rattus norvegicus [6]; 5.917 s in the series on Rattus norvegicus [7]. The Activity result is on record as “Non-toxic” with Rattus norvegicus [10]; “Non-toxic” with Rattus norvegicus [12]; “Non-toxic” with Rattus norvegicus [14]; “Non-toxic” with Rattus norvegicus [16]; 7.4 s with Rattus norvegicus [17]; 6.067 s in the series with Rattus norvegicus [18]. Also, in the series with Rattus norvegicus [19], the Activity is 4.583 s. Besides, the inhibition in vivo at 100 mg/kg in the series with Rattus norvegicus [3] came to 47.3%; in the series on Rattus norvegicus [8], 7.2%; in the series on Rattus norvegicus [9], 36.6%; with Rattus norvegicus [11] it was 13.1%; with Rattus norvegicus [13], 2.38%; in the series with Rattus norvegicus [15], 44.9%.
As for `Cc1ccc2c(Cc3nn4cc(-c5ccc(Br)cc5)nc4s3)coc2c1`, the Activity result in the series on Rattus norvegicus [1] was “Non-toxic”; with Rattus norvegicus [2], 0.633%; with Rattus norvegicus [4], “Non-toxic”; in the series with Rattus norvegicus [5], 0%; in the series with Rattus norvegicus [6], 2.65 s; in the series on Rattus norvegicus [7] it was 2.583 s. In addition, the Activity result with Rattus norvegicus [10] is recorded as “Non-toxic”; with Rattus norvegicus [12] it was “Non-toxic”; with Rattus norvegicus [14], “Non-toxic”; in the series on Rattus norvegicus [16], “Non-toxic”; in the series on Rattus norvegicus [17], 2.7 s; in the series with Rattus norvegicus [18], 2.683 s. For the same compound, the Activity in the series with Rattus norvegicus [19] turned out to be 2.667 s. Besides, the inhibition in vivo at 100 mg/kg is 22.5% in the series on Rattus norvegicus [3]; 10.3% in the series with Rattus norvegicus [8]; 10.8% with Rattus norvegicus [9]; 12% with Rattus norvegicus [11]; 6% in the series on Rattus norvegicus [13]; 11.1% in the series with Rattus norvegicus [15].
Regarding `Cc1ccc2c(Cc3nn4c(CN5CCOCC5)c(-c5ccc(Cl)cc5)nc4s3)coc2c1`, the Activity entry in the series with Rattus norvegicus [1] was “Non-toxic”; in the series with Rattus norvegicus [2], 205.62%; in the series with Rattus norvegicus [4], “Non-toxic”; in the series on Rattus norvegicus [5], 159.03%; with Rattus norvegicus [6] it was 3.767 s; in the series on Rattus norvegicus [7] it was 6.767 s. In addition, the Activity entry with Rattus norvegicus [10] is on record as “Non-toxic”; with Rattus norvegicus [12], “Non-toxic”; in the series with Rattus norvegicus [14] it was “Non-toxic”; in the series with Rattus norvegicus [16], “Non-toxic”; in the series with Rattus norvegicus [17] it was 8.2 s; with Rattus norvegicus [18] it was 6.95 s. Besides, in the series with Rattus norvegicus [19], the Activity is recorded as 5.45 s. For the same compound, the inhibition in vivo at 100 mg/kg was 50.4% in the series with Rattus norvegicus [3]; 15.5% in the series on Rattus norvegicus [8]; 43.4% with Rattus norvegicus [9]; 28.9% in the series on Rattus norvegicus [11]; 4.77% in the series with Rattus norvegicus [13]; 48% in the series with Rattus norvegicus [15].
As for `CC(C)Cc1ccc(C(C)C(=O)O)cc1` (configuration not stated) [IBUPROFEN], the inhibition in vivo at 100 mg/kg in the series on Rattus norvegicus [3] came to 72.9%; in the series with Rattus norvegicus [8], 42.3%; with Rattus norvegicus [9], 60%; in the series with Rattus norvegicus [11], 42.9%; in the series with Rattus norvegicus [13], 42.1%; with Rattus norvegicus [15], 66.1%.
